Converted amounts (≈) assume the structure as drawn. Blank lines part the entries; values can stand above or below the compound they belong to.
What was measured:
[1] = Solubility of the compound in phosphate buffer at pH 7.4 at 25 degC after 24 hrs by ultraperformance LC/MS/MS method
[2] = Apparent permeability across apical to basolateral side in human Caco2 cells at 10 uM after 45 to 120 mins by ultraperformance LC/MS/MS method; conditions: Caco-2
[3] = Efflux ratio of apparent permeability across basolateral to apical over apical to basolateral side in human Caco2 cells at 10 uM after 45 to 120 mins by ultraperformance LC/MS/MS method; conditions: Caco-2
[4] = Prodrug conversion in human plasma assessed as esterase-mediated metabolite formation after 4 hrs; format: ADME, cell-free
[5] = Prodrug conversion in rat hepatocytes assessed as esterase-mediated 3-((3-(2-(2-(Aminomethyl)-5-chlorobenzylamino)-2-oxoethyl)-4-methyl-2-oxo-5,6-dihydropyridin-1(2H)-ylamino)methyl)benzoic acid formation at 4 uM after 40 mins by ultraperformance liquid chromatographic method; format: ADME, cell-based
[6] = Prodrug conversion in human liver microsomes assessed as 3-((3-(2-(2-(Aminomethyl)-5-chlorobenzylamino)-2-oxoethyl)-4-methyl-2-oxo-5,6-dihydropyridin-1(2H)-ylamino)methyl)benzoic acid formation in presence of NADPH; format: ADME, Microsome
[7] = Prodrug conversion in human liver microsomes assessed as 3-((3-(2-(2-(Aminomethyl)-5-chlorobenzylamino)-2-oxoethyl)-4-methyl-2-oxo-5,6-dihydropyridin-1(2H)-ylamino)methyl)benzoic acid formation in absence of NADPH; format: ADME, Microsome
[8] = physchem; conditions: 1-octanol/phosphate buffer, pH 7.4
[9] = rat, isolated protein, 40 min, 4 µM
[10] = Intrinsic clearance in Sprague-Dawley rat liver microsomes at 1 umol/L after 7 to 30 mins by LC-MS/MS method; format: ADME, Microsome; conditions: read-out: CLH
[11] = molecular target: Cytochrome P450 3A4 (Homo sapiens, UniProt P08684); assay: Inhibition of human CYP3A4; format: ADME
Sequence of Cytochrome P450 3A4 (P08684 whole entry): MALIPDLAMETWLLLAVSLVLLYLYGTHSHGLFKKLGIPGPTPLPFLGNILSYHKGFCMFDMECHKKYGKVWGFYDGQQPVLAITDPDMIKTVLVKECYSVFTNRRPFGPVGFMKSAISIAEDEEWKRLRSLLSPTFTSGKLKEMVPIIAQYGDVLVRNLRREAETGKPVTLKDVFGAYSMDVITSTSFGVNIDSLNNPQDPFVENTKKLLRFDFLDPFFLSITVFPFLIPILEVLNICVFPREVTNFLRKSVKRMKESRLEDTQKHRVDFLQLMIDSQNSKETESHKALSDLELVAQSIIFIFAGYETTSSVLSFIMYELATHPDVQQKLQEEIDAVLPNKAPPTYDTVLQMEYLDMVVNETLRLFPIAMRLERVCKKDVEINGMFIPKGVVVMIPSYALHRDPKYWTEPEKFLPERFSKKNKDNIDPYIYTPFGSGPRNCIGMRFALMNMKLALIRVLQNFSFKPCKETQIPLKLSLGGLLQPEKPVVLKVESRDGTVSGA

[12] = tested on: Plasma; assay: Anticoagulant activity in human citrated plasma assessed as concentration required to double activated partial thromboplastin time after 3 mins by coagulation analyser; format: functional, cell-free; conditions: 0.05 h
[13] = species: Rattus norvegicus; assay: Antithrombotic activity in rat caval vein thrombosis model assessed as prevention of venous thrombosis; format: functional, organism-based
[14] = molecular target: Prothrombin (Homo sapiens, UniProt P00734); assay: Inhibition of human alpha-thrombin using S-2366 as substrate after 40 mins
[15] = molecular target: Serine protease 1 (Homo sapiens, UniProt P07477); assay: Inhibition of human trypsin 1 using S-2222 as substrate preincubated for 300 secs followed by substrate addition measured after 40 mins
Sequence of Serine protease 1 (P07477 whole entry): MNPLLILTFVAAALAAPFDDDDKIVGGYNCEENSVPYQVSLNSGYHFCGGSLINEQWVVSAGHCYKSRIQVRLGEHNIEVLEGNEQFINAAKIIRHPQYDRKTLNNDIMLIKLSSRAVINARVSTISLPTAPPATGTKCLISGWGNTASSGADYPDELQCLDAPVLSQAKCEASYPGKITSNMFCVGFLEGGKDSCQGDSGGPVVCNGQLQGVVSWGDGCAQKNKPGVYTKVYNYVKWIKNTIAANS
Summary of the method: (§1)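 Human proteases assayed at one substrate concentration with ten inhibitor concentrations at 37 °C, ≤1.3% DMSO, in an enzyme-specific Tris-HCl pH 7.4 buffer. Enzyme and inhibitor preincubated 300 s, then substrate added; absorbance read at 405 nm after 40 min. IC50 converted to Ki by IC50 = Ki(1+S/KM), using KM measured under assay conditions.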

[16] = Inhibition of human tissue factor/F7a using spectrozyme as substrate preincubated for 300 secs followed by substrate addition measured after 40 mins; summary of the method: as §1
[17] = molecular target: Coagulation factor IX (Homo sapiens, UniProt P00740); assay: Inhibition of human F9a using pefachrome F9a as substrate preincubated for 300 secs followed by substrate addition measured after 40 mins
Sequence of Coagulation factor IX (P00740 47-191 limits assumed): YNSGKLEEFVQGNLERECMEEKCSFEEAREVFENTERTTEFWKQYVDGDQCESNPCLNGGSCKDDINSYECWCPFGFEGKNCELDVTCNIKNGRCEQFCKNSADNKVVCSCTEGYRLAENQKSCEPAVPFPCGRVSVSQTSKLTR
Sequence of Coagulation factor IX (P00740 227-461 limits assumed): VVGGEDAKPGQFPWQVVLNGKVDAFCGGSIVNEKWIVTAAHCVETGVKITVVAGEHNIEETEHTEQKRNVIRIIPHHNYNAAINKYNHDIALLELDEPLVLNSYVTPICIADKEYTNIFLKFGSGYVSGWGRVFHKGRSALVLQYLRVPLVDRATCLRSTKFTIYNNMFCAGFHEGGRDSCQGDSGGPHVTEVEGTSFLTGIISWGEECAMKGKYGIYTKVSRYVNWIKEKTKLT

[18] = molecular target: Coagulation factor X (Homo sapiens, UniProt P00742); assay: Inhibition of human F10a using S-2765 as substrate preincubated for 300 secs followed by substrate addition measured after 40 mins; summary of the method: as §1
Sequence of Coagulation factor X (P00742 41-179 limits assumed): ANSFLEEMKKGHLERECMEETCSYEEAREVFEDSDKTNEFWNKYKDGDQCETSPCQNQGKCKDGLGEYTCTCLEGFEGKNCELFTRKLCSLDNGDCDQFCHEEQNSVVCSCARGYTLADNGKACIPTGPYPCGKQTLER
Sequence of Coagulation factor X (P00742 235-488 limits assumed): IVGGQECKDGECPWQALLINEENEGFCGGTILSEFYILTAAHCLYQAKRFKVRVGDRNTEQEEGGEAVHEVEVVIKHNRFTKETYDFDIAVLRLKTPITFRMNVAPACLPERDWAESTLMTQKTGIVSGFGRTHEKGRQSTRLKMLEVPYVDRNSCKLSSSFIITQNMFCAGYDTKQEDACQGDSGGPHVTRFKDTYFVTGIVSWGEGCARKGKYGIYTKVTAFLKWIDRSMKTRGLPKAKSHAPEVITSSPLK

[19] = molecular target: Coagulation factor XI (Homo sapiens, UniProt P03951); assay: Inhibition of human F11a using S-2366 as substrate preincubated for 300 secs followed by substrate addition measured after 40 mins; summary of the method: as §1
Sequence of Coagulation factor XI (P03951 19-387 limits assumed): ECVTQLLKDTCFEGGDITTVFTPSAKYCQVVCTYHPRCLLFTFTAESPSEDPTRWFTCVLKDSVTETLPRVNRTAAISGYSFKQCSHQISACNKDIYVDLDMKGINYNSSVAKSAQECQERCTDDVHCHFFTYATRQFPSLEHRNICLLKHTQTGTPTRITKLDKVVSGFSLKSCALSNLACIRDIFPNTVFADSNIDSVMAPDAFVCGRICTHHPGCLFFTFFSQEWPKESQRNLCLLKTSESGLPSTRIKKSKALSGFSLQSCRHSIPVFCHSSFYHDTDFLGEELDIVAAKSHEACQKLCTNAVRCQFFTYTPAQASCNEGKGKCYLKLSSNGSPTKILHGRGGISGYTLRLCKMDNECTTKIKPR
Sequence of Coagulation factor XI (P03951 388-625 limits assumed): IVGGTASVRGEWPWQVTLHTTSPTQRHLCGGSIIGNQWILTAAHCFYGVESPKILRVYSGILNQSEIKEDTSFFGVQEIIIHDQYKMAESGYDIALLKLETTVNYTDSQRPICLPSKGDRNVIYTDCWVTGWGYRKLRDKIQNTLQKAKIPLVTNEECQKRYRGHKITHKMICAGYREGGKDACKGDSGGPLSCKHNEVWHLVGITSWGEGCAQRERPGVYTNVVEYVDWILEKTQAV

[20] = molecular target: Plasminogen (Homo sapiens, UniProt P00747); assay: Inhibition of human plasmin using S-2366 as substrate preincubated for 300 secs followed by substrate addition measured after 40 mins; summary of the method: as §1
Sequence of Plasminogen (P00747 97-580 limits assumed): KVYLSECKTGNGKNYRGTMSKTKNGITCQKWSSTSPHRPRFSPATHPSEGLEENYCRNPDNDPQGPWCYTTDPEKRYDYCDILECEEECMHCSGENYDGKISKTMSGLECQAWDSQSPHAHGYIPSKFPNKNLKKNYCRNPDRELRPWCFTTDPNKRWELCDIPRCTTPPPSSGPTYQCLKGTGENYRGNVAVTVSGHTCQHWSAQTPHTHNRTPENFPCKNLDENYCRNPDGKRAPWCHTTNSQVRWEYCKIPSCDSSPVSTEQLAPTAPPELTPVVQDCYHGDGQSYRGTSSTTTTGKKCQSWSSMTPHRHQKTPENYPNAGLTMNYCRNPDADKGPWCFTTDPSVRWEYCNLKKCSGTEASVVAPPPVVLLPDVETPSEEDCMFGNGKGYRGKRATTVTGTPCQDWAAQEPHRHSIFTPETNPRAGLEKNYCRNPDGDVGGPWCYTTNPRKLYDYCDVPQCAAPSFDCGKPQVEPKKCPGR
Sequence of Plasminogen (P00747 581-810 limits assumed): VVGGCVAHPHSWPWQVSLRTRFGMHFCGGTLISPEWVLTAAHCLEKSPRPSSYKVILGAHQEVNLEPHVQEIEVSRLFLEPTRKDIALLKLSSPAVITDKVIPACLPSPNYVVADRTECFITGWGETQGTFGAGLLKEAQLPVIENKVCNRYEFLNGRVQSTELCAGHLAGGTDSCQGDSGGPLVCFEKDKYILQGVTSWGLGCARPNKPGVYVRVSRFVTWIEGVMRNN

[21] = molecular target: Thrombin & trypsin (Homo sapiens) (UniProt P00734+P07477+P07478+P35030); assay: Selectivity ratio of Ki for human trypsin 1 to Ki for human alpha-thrombin; format: protein assay
[22] = species: Homo sapiens; assay: Selectivity ratio of Ki for human tissue factor/F7a to Ki for human alpha-thrombin
[23] = species: Homo sapiens; assay: Selectivity ratio of Ki for human F9a to Ki for human alpha-thrombin
[24] = species: Homo sapiens; assay: Selectivity ratio of Ki for human F10a to Ki for human alpha-thrombin
[25] = species: Homo sapiens; assay: Selectivity ratio of Ki for human F11a to Ki for human alpha-thrombin
[26] = species: Homo sapiens; assay: Selectivity ratio of Ki for human plasmin to Ki for human alpha-thrombin

- solubility at 24 h [1]: 340 µM (≈ 184 µg/mL)
- Papp A→B at 10 µM [2]: 45 ×10⁻⁶ cm/s
- efflux ratio at 10 µM [3]: 4.8
- Drug metabolism [4]: Metabolite_Notdetected
- Drug metabolism [5]: Metabolite_Detected
- Drug metabolism [6]: Metabolite_Detected
- Drug metabolism [7]: Metabolite_Detected
- logD at 3 h [8]: 2.6
SMILES: CC1=C2CC(=O)NCc3cc(Cl)ccc3CNC(=O)OC(C)OC(=O)c3cccc(c3)CNN(CC1)C2=O (stereo unspecified)

SMILES: C=O [FORMALDEHYDE]
- Drug metabolism [9]: Metabolite_Detected

- microsomal CLint at 1 µM [10]: 150 µL/min/mg
- IC50 [11]: 13 µM
- IC50 [12]: 0.68 µM
- IC50 [13]: 0.072 µM
- Ki [14]: 0.0005 µM
- Ki [15]: > 5.4 µM
- Ki [16]: > 33 µM
- Ki [17]: > 29 µM
- Ki [18]: > 17 µM
- Ki [19]: > 19 µM
- Ki [20]: > 19 µM
- Ratio Ki [21]: > 1000
- Ratio Ki [22]: > 1000
- Ratio Ki [23]: > 1000
- Ratio Ki [24]: > 1000
- Ratio Ki [25]: > 1000
- Ratio Ki [26]: > 1000
SMILES: CC1=C(CC(=O)NCc2cc(Cl)ccc2CN)C(=O)N(NCc2ccccc2)CC1
